GSH bead fluor – compound fluorescence on glutathione beads, profiling panel, artefact control, biophysical, 488/530 nm, flow cytometry. GSH beads flow cytometry, compound fluorescence 488/530 nm; stronger effect = higher value. fluorescence (KMESF) at 10 µM. 0.25% of 190,000 active; in the data active = fluorescence above about 89;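 also: glutathione beads carrying GST-tagged Bcl family fusion proteins plus one bare bead set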
ABCG2 inh – ABCG2 efflux pump inhibitors, primary screen, multiplex with ABCB1, IgMXP3 cells, flow cytometry; Broad substrate specificity ATP-binding cassette transporter ABCG2 (Homo sapiens), Q9UNQ0; JC-1 efflux; inhibition, % at 6.6 µM; 0.1% of 190,000 active;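 active = inhibition above 80%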
Target sequence (Q9UNQ0 whole entry, looked up): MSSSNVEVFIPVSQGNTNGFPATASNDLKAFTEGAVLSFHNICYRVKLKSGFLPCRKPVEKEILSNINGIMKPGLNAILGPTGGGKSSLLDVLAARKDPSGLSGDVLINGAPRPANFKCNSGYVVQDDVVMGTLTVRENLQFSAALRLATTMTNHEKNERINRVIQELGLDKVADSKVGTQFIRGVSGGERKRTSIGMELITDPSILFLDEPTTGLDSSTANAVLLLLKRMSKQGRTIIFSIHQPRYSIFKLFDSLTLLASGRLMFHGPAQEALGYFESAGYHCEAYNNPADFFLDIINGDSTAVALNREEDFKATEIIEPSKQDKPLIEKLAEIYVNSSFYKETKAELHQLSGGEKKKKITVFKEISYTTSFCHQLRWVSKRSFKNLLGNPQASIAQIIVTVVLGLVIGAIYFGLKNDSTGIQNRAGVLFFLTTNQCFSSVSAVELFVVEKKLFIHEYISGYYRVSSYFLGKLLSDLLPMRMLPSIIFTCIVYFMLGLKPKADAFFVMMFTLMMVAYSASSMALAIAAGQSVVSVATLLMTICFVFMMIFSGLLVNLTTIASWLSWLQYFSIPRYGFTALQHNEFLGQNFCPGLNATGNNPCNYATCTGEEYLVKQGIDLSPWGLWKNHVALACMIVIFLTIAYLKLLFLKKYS
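Test system: ABCG2 IgMXP3 and barcoded ABCB1 CCRF-Adr cell mix; Schedule: cells with compound and JC-1, 10 min at 25 °C, rotating, no wash; Technique: flow cytometry of retained JC-1 fluorescence; Measure: % inhibition of efflux relative to nicardipine and DMSO; Controls: nicardipine high and DMSO low controls.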
Avidin bead fluor – green autofluorescence of compounds with avidin beads – biophysical, 488/530 nm, flow cytometry, artefact control, profiling panel. compound fluorescence 488/530 nm; stronger effect = higher value. fluorescence (KMESF) at 10 µM. 0.38% of 220,000 active. AID 1775, 2009; in the data active = fluorescence above about 47
ABCB1 block – ABCB1 efflux pump inhibitors, primary screen, cell-based, multiplex, flow cytometry, ABCG2 counter-screen | CCRF-Adr cells, JC-1 efflux | inhibition, % at 6.6 µM | 0.067% of 190,000 active; in the data active = inhibition above about 40%;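 also: higher value means more JC-1 retained so stronger ABCB1 efflux block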
PKD1 inh – inhibitors of human PKD1 kinase, biochemical, fluorescence polarization | Serine/threonine-protein kinase D1 (Homo sapiens), Q15139 | PKD1 kinase fluorescence polarization assay | inhibition, % (concentration not given with the values) | 0.056% of 200,000 active | AID 797, 2007
L major viab – Leishmania major promastigote growth inhibition, primary screen. Leishmania major promastigotes, resazurin fluorescence viability. inhibition, % at 10 µM. 9% of 200,000 active;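 also: promastigotes grown with compound for 44 hours at 28 °C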
Each line names hits and unclear results; the compound was inactive in the other large screens. Many of the other results were omitted from the sample, so hits are more common in it than they were. Rule as the data show it, unless noted: active = inhibition above about 50%; inactive = the rest.

O=C(c1ccco1)N1CCCN(Cc2nc(-c3cccs3)no2)CC1	L major viab 86.2
C[C@@H]1CN(C(=O)c2nc3ccc(Cl)cn3c2CN2CCc3sccc3C2)C[C@H](C)O1	none
O=C(CN(c1ccc2c(c1)OCCO2)S(=O)(=O)c1ccccc1)NCC1CCCO1 (centres undefined)	none
CCN(CC)CCOC(=O)c1ccc(NC(=O)C2(c3ccccc3)CCCC2)cc1	L major viab 70
O=[N+]([O-])c1ccc(O)c(/C=N/Nc2ccccn2)c1	L major viab 89
CCOC(=O)C1(Cc2ccccc2)CCN(Cc2ccc(C)s2)CC1	none
O=C(Nc1ncccc1Cl)C1COc2ccccc2O1 (centres undefined)	none
CCOc1ccc(C(Nc2ccc(C)cc2)P2(=O)OCCC(C)O2)cc1 (centres undefined)	none
Cc1c(Br)c([N+](=O)[O-])nn1CCCC(=O)N1CCN(c2ccccc2)CC1	L major viab 70
Cc1ccccc1NS(=O)(=O)c1ccc2[nH]cc(C(=O)NCCCN3CCOCC3)c(=O)c2c1	none
CCN(CC)S(=O)(=O)c1cc(C(=O)N2CCc3ccccc32)ccc1Cl	L major viab 75
CCN1CCN(C(=S)c2ccc([N+](=O)[O-])cc2)CC1	L major viab 58
Cc1ccc(S(=O)(=O)N2CCCC2C(=O)Nc2nc3ccccc3s2)cc1 (centres undefined)	none
S=C(NCc1ccc(Cl)cc1)N1CCN(c2ccccn2)CC1	none
Cc1cc(Oc2nc3c(C)cccn3c(=O)c2/C=C(\C#N)S(=O)(=O)c2ccccc2)ccc1Cl	L major viab 54.4
Oc1ccc2ccccc2c1/C=N/Nc1ccccc1	none
Cn1cnnc1SC1c2cccc3cccc(c23)C1NS(=O)(=O)c1ccc(Cl)cc1 (centres undefined)	L major viab 53.2
CC(C)NC(=S)N/N=C/c1sc(N2CCCCC2)nc1-c1cccs1	none
COc1ccc(CC2(CO)CCN(CC3=CC[C@H]4C[C@@H]3C4(C)C)CC2)cc1	L major viab 82
Cc1nn(-c2ccccc2)c(Cl)c1/C=N/Nc1nc2ccccc2n1C	L major viab 52
COc1ccc(N2CCN(C(CNC(=O)C3CCCCC3)c3cccnc3)CC2)cc1 (centres undefined)	L major viab 87.3
COc1ccc2nc(Nc3nc(C)c(CCC(C)C)c(=O)[nH]3)nc(C)c2c1	L major viab 99.2
O=c1c(Br)c(N2CCCC2)cnn1-c1ccccc1	none
CN(C)c1ccc(N=c2sc3ccccc3n2C)cc1	L major viab 98
CCn1c(C)nc2cc(C(=O)NNC(=S)Nc3ccc(C)cc3)ccc21	none (no result: GSH bead fluor, ABCG2 inh, ABCB1 block, PKD1 inh, L major viab)
COc1ccc(NC(=S)Nc2ccc(N)c([N+](=O)[O-])c2)cc1	L major viab 100
CCN(CC)S(=O)(=O)c1cc(C(=O)NC2=NCCS2)ccc1Cl	none
COc1ccc(N(CC(=O)NCCc2ccc(Cl)cc2)S(=O)(=O)c2c(C)[nH]c(=O)[nH]c2=O)cc1	none
NNc1nc(Nc2ccccc2)nc(Nc2ccccc2)n1	L major viab 100.5
CCCCNC(=O)CCn1c(=O)c2ccccc2n(Cc2ccc(Cl)cc2)c1=O	L major viab 56.8
CCN1CCN(C(=S)c2ccc(Cl)cc2)CC1	L major viab 88
CC(=O)Cc1nsc(NC(=O)c2ccc(-c3cccc(C(F)(F)F)c3)o2)n1	Avidin bead fluor 53
CCN(c1ccc(NC(=O)CN2C(=O)NC3(CCOc4ccccc43)C2=O)cc1)C(C)C (centres undefined)	none
Cc1ccc(-n2nnc3c(=O)n(CC(=O)NCC4CCCO4)cnc32)cc1 (centres undefined)	none
CCCn1c(/C=N/Nc2nc3ccccc3[nH]2)nc2ccccc21	L major viab 100
O=C(NC12CC3CC(CC(C3)C1)C2)c1ccc(S(=O)(=O)N2CCOCC2)cc1	none
CCOCCCNC(=S)N1C2CCC1CC(NC(=O)NC13CC4CC(CC(C4)C1)C3)C2 (centres undefined)	none
CCC/C(O)=C1\C(=O)CC(C)(C)CC1=Nc1ccccc1O	none
CC(C)C(=O)NC(Nc1cccc2cccnc12)C(Cl)(Cl)Cl (centres undefined)	none
Cn1c(N)c(C(=O)COC(=O)c2ccc([N+](=O)[O-])o2)c(=O)n(C)c1=O	none (no result: GSH bead fluor, ABCG2 inh, ABCB1 block, PKD1 inh, L major viab)
COC(=O)c1ccc(Cl)c(NC(=O)NC23CC4CC(CC(C4)C2)C3)c1	none
O=C(NCc1cccnc1)/C(=C\c1ccc(-c2ccc(Br)cc2)o1)S(=O)(=O)c1ccccc1	L major viab 100
Cc1ccc(N/C(N)=N/c2nc(C)cc(C)n2)cc1	none
CCn1c(C)nc2cc(C(=O)NNC(=S)NC(=O)c3ccc(OC)cc3)ccc21	L major viab 94
COc1cc(/C(C)=N/NC(=O)C(O)(c2ccccc2)c2ccccc2)ccc1O	none
COc1cccc(Nc2nc(NCC3CCCO3)c3ccccc3n2)c1 (centres undefined)	L major viab 100
COc1cc(CN2CCCC(CO)(Cc3ccccc3C)C2)cc2c1OCO2 (centres undefined)	L major viab 69
Cc1noc(C)c1S(=O)(=O)N1CCC(C(=O)N(C)Cc2ccccc2)CC1	none
CCN1CCN(C(c2nnnn2Cc2ccc3c(c2)OCO3)C(C)C)CC1 (centres undefined)	none
O=C(NCCc1ccncc1)Nc1ccc(F)cc1	none (no result: GSH bead fluor, ABCG2 inh, ABCB1 block, PKD1 inh, L major viab)
Cc1ccc(NC2=C(N3CCCCC3)C(=O)c3ccccc3C2=O)cc1	L major viab 97
COc1ccc2cc(C(=O)N/N=C/c3sc4ccccc4c3O)ccc2c1	none
COc1ccc(COCC(O)CN(Cc2ccccc2)C(C)C)cc1OC (centres undefined)	none
Nc1ccccc1Oc1ccc2ccccc2c1	none
O=C(CCc1ccccc1)N1CCN(c2ccc([N+](=O)[O-])cc2)CC1	none
CCN1CCN(CC(O)COc2ccc(C(C)=O)cc2)CC1 (centres undefined)	none
COCCNCCOc1ccccc1-c1ccccc1	L major viab 85
CCOC(=O)c1cccc(-n2c(-c3ccc(OC)cc3)nc3nc4ccccc4nc32)c1	Avidin bead fluor 124
O=[N+]([O-])c1ccccc1OCCCN1CCOCC1	none
CCOc1ccc(NC(=S)N2CCN(C/C=C/c3ccccc3)CC2)cc1	L major viab 90
COc1ccc(CC(=O)O/N=C(\N)Cc2ccc(OC)c(OC)c2)cc1	L major viab 91.9
O=[N+]([O-])c1cccc(-c2nc(NCc3ccccc3)c3ccccc3n2)c1	L major viab 58.4
CCOc1ccc(NC(=S)N2CCCN(Cc3cccc(Cl)c3)C2)cc1	L major viab 82.2
CCOc1ccccc1NC(=O)CCC(=O)Nc1ccc2nc(N3CCN(C)CC3)cc(C)c2c1	L major viab 74.0
